Experimental data as given in paper PMC11969896 (Virology Journal, 2025).
Several values for one entry are separate records, joined by “and”; a condition that tells them apart may be missing. Identical values can stand only once.

Tests used:
MNV RdRp = molecular target: T1, MNV RdRp (Norovirus, UniProt Q80J95); assay: Size-exclusion chromatography of MNV RdRp with or without compound; parameters: species or system murine norovirus; details: 60 μM compound
T1 sequence (Q80J95 1178-1687 limits assumed): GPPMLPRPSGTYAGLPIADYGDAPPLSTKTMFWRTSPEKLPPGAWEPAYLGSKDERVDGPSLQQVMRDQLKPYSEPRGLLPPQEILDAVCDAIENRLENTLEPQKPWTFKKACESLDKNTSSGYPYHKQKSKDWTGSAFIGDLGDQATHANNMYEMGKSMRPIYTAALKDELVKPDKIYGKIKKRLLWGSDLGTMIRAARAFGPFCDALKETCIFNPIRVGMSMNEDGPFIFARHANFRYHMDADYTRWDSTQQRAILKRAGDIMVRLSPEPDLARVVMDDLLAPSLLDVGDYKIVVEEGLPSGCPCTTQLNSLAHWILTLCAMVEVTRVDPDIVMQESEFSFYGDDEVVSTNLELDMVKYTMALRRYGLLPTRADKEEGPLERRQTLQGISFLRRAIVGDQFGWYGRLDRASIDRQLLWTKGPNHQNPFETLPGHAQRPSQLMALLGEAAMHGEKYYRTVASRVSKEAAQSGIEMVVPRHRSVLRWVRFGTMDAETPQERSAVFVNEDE
Procedure, shortened: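 Purified RdRp, with or without 60 μM compound, run on a Superose 6 10/300 GL gel-filtration column equilibrated in 20 mM Tris-HCl pH 8.0, 150 mM NaCl, at 0.4 mL/min.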

Cytotoxicity [1] = type: cell-based; details: mouse, RAW264.7 cells
MNV^CW3 [2] = assay: MNV plaque assay; type: cell-based, murine norovirus; details: BV2 cells, 97 μM, 24 h
Procedure, shortened: (§1)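 Infected cells harvested at 24 hpi and frozen at −80 °C. RAW264.7 monolayers seeded at 1.8 × 10^6 cells/well; 16 h later, tenfold serial lysate dilutions applied for 1 h with rocking. Overlay of MEM, 10% FBS, 2 mM L-glutamine, 10 mM HEPES and 1% methylcellulose, incubated 2 days. Plaques stained with 0.2% crystal violet in 20% ethanol.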

MNV^CW3 [3] = assay: MNV plaque assay; type: cell-based, murine norovirus; details: RAW264.7 cells, 40 μg/mL, 24 h
Procedure, shortened: as §1

MNV^CR6 = MNV^CR6 replication in cell culture; type: cell-based, murine norovirus; details: BV2 and RAW264.7 cells
MNV^CW3 [4] = assay: Cell viability of MNV^CW3-infected RAW264.7 cells; type: cell-based, murine norovirus; details: RAW264.7 cells after MNV^CW3 infection, 24 h
MNV^CW3 [5] = assay: MNV viral genome copies quantification; type: cell-based, murine norovirus; details: BV2 cells, 40 μg/mL (97 μM), 24 h treatment
Cytotoxicity [6] = type: cell-based; details: mouse, BV2 cells
HNV RdRp = molecular target: T2, HNV RdRp (Norovirus Hu/GII.4/Sydney348/97O/AU, UniProt Q2N379); assay: RdRp inhibition assay; type: biochemical, human norovirus (G II 0.4/Sydney/2006)
T2 sequence (Q2N379 1-510): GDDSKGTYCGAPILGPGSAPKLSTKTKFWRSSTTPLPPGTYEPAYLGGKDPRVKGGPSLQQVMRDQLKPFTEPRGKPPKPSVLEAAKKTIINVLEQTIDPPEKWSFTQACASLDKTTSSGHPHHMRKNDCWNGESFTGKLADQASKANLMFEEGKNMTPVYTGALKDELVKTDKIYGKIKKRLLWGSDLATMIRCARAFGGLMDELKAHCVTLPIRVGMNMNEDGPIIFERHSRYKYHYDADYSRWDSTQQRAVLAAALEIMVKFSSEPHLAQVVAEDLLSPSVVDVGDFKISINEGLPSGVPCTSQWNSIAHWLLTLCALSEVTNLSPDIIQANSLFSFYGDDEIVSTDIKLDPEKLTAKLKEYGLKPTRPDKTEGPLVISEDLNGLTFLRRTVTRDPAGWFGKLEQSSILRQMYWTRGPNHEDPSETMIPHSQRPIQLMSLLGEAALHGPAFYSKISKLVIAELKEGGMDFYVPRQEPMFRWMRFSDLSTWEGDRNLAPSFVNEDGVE
Procedure, shortened: (§2)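 MNV^CW3 RdRp (GST-tagged) or HNV GII.4 Sydney/2006 RdRp (His-tagged) expressed in E. coli BL21(DE3) and affinity-purified. Enzyme preincubated with compound 10 min at 30 °C in 10 mM PBS pH 7.5, 2.5 mM MnCl2, 5 mM DTT. Poly(C) and GTP then added (final 2.8 μM enzyme, 40 μg/mL poly(C), 25 μM GTP), 30 min at 30 °C. EDTA stop; dsRNA by PicoGreen (ex 480/em 520 nm); normalized to 0.5% DMSO vehicle.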

MNV^CW3 [7] = assay: Cell viability-based anti-MNV screening in MNV^CW3-infected BV2 cells; parameters: species or system murine norovirus; details: MNV^CW3 infection, 40 μg/mL compound, 24 h, DMSO control about 2.7%
Procedure, shortened: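 BV2 cells plated at 10,000/well 16–18 h before infection with MNV^CW3 at MOI 0.25 for 1 h. Medium then replaced with 40 μg/mL compound or DMSO vehicle. Viability read after 24 h as ATP level by luminescence kit. At least 3 biological repeats.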

MNV^CW3 [8] = assay: MNV viral genome copies quantification; type: cell-based, murine norovirus; details: RAW264.7 cells, 40 μg/mL, 24 h
MNV^CW3 RdRp = molecular target: T3, MNV^CW3 RdRp (Norovirus, UniProt Q80J95); assay: RdRp inhibition assay; type: biochemical, murine norovirus
T3 sequence (Q80J95 1178-1687 limits assumed): T1 sequence (Q80J95 1178-1687 limits assumed)
Procedure, shortened: as §2

Row | SMILES | main SEC peak formed by the protein when compound added (aggregation check) (MNV RdRp) | CC50 (Cytotoxicity [1]) [µM] | formation of MNV^CW3 plaques (viral titer) (MNV^CW3 [2]) | MNV^CW3 viral titers (MNV^CW3 [3]) | cell viability after MNV^CR6 infection (MNV^CR6) | MNV^CR6 plaque numbers (MNV^CR6; 97 μM) | MNV^CR6 viral genome copies (MNV^CR6; 97 μM (40 μg/mL)) | concentration of maximum effectiveness (cell viability) (MNV^CW3 [4]) [µg/mL] | decrease of MNV^CW3 RNA level vs DMSO vehicle control (MNV^CW3 [5]) | CC50 (Cytotoxicity [6]) | IC50 (HNV RdRp) [µM] | inhibition of HNV RdRp (HNV RdRp; same assay, normalized to DMSO vehicle control) | cell viability (ratio of live cells) (MNV^CW3 [7]) [%] | MNV^CW3 genome copy number (MNV^CW3 [8]) | IC50 (MNV^CW3 RdRp) [µM] | inhibition of MNV^CW3 RdRp (MNV^CW3 RdRp; 35 μM RdRp in the reaction system, vs vehicle (0.5% DMSO), 4 μL of 100 μM compound (4 μM Co-29 final)) [%]
1 | N#Cc1c(-c2ccccc2O)nc(SCC(=O)Nc2cc(F)cc(F)c2)[nH]c1=O [Co-29, 2-((5-cyano-4-(2-hydroxyphenyl)-6-oxo-1,6-dihydropyrimidin-2-yl)thio)-N-(3,5-difluorophenyl)acetamide] | did not change | 105 | dramatically inhibited | decreased | increased cell viability | decreased plaque numbers | low levels of viral genome copies | 40 | more than 2 Log10-fold | ~52.2 µg/mL and ~126 µM | 36.6 | more than 70% | 36.9 | decreased | 32 | > 75
2 | C[C@@]1(O)[C@H](O)[C@@H](CO)O[C@H]1n1ccc(N)nc1=O [Compound 2CMC, 2′-C-methyl-cytidine, reference compound] |  |  |  | decreased |  |  |  |  |  |  |  |  |  | decreased |  | 
